System: HEK-293T
Assay: Multiplex assay against HEK293T;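 for Population Tubulin-Different-Phenotype (%): share of the cells with healthy nuclei that show this phenotype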
Format: toxicity, cell-based
Details: human
In short: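 Tubulin, mitochondrial-mass and membrane-permeability phenotypes are per cents of healthy-nucleus cells. Cells were gated by CellPathfinder machine learning into Hoechst high-intensity objects or normal cells, normal cells into healthy, pyknosed or fragmented nuclei, and pyknosed cells into mitotic or apoptotic. Before that, live cells stained at seeding with Hoechst33342, BioTracker Green Microtubule Cytoskeleton Dye, MitoTracker Red and Annexin V Alexa Fluor 680 were imaged on a CQ1 microscope at 37°C and 5% CO2 after compound addition.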

[1] = 12 h, 1 µM, compound concentration 1 uM, replicate 1
[2] = 12 h, 1 µM, compound concentration 1 uM, replicate 2
[3] = 12 h, 10 µM, compound concentration 10 uM, replicate 1
[4] = 12 h, 10 µM, compound concentration 10 uM, replicate 2
[5] = 24 h, 1 µM, compound concentration 1 uM, replicate 1
[6] = 24 h, 1 µM, compound concentration 1 uM, replicate 2
[7] = 24 h, 10 µM, compound concentration 10 uM, replicate 1
[8] = 24 h, 10 µM, compound concentration 10 uM, replicate 2
[9] = 48 h, 1 µM, compound concentration 1 uM, replicate 1
[10] = 48 h, 1 µM, compound concentration 1 uM, replicate 2
[11] = 48 h, 10 µM, compound concentration 10 uM, replicate 1
[12] = 48 h, 10 µM, compound concentration 10 uM, replicate 2

In the case of `Cc1ccc(C(=O)Nc2cccc(C(F)(F)F)c2)cc1Nc1nc(-c2cccnc2)nc2c1cnn2C`, the “Population Apoptotic (%)” value [1] is reported as 63%, the “Population Fragmented Nuclei (%)” value [1] is reported as 15% and the “Population Healthy Nuclei (%)” value [1] is reported as 33%. For the same molecule, the “Population Hoechst High Intensity Objects (%)” value [1] was 19%, the “Population Membrane Permeable-Phenotype (%)” value [1] was 1% and the “Population Mitochondria Different-Phenotype (%)” value [1] was 94%. The “Population Mitotic Cells (%)” value [1] was 36%, the “Population Normal (%)” value [1] was 80% and the “Population Pyknosed Nuclei (%)” value [1] was 50%. The “Population Tubulin-Different-Phenotype (%)” value [1] was 94%, the “Total Cell Count” value [1] was 318 and the “Population Apoptotic (%)” value [2] was 27%. For the same molecule, the “Population Fragmented Nuclei (%)” value [2] was 7%, the “Population Healthy Nuclei (%)” value [2] was 25% and the “Population Hoechst High Intensity Objects (%)” value [2] was 9%. For the same molecule, the “Population Membrane Permeable-Phenotype (%)” value [2] was 7%, the “Population Mitochondria Different-Phenotype (%)” value [2] was 52% and the “Population Mitotic Cells (%)” value [2] was 72%. The “Population Normal (%)” value [2] was 90%, the “Population Pyknosed Nuclei (%)” value [2] was 66% and the “Population Tubulin-Different-Phenotype (%)” value [2] was 89%. For the same molecule, the “Total Cell Count” value [2] was 162, the “Population Apoptotic (%)” value [3] was 86% and the “Population Fragmented Nuclei (%)” value [3] was 16%. The “Population Healthy Nuclei (%)” value [3] was 7%, the “Population Hoechst High Intensity Objects (%)” value [3] was 19% and the “Population Membrane Permeable-Phenotype (%)” value [3] was 8%. The “Population Mitochondria Different-Phenotype (%)” value [3] was 91%, the “Population Mitotic Cells (%)” value [3] was 13% and the “Population Normal (%)” value [3] was 80%. For the same molecule, the “Population Pyknosed Nuclei (%)” value [3] was 75%, the “Population Tubulin-Different-Phenotype (%)” value [3] was 91% and the “Total Cell Count” value [3] was 200. For the same molecule, the “Population Apoptotic (%)” value [4] was 78%, the “Population Fragmented Nuclei (%)” value [4] was 5% and the “Population Healthy Nuclei (%)” value [4] was 13%. For the same molecule, the “Population Hoechst High Intensity Objects (%)” value [4] was 5%, the “Population Membrane Permeable-Phenotype (%)” value [4] was 4% and the “Population Mitochondria Different-Phenotype (%)” value [4] was 96%. The “Population Mitotic Cells (%)” value [4] was 21%, the “Population Normal (%)” value [4] was 94% and the “Population Pyknosed Nuclei (%)” value [4] was 81%. For the same molecule, the “Population Tubulin-Different-Phenotype (%)” value [4] was 92%, the “Total Cell Count” value [4] was 190 and the “Population Apoptotic (%)” value [5] was 64%. The “Population Fragmented Nuclei (%)” value [5] was 14%, the “Population Healthy Nuclei (%)” value [5] was 38% and the “Population Hoechst High Intensity Objects (%)” value [5] was 16%. For the same molecule, the “Population Membrane Permeable-Phenotype (%)” value [5] was 2%, the “Population Mitochondria Different-Phenotype (%)” value [5] was 92% and the “Population Mitotic Cells (%)” value [5] was 35%. The “Population Normal (%)” value [5] was 83%, the “Population Pyknosed Nuclei (%)” value [5] was 46% and the “Population Tubulin-Different-Phenotype (%)” value [5] was 90%. For the same molecule, the “Total Cell Count” value [5] was 330, the “Population Apoptotic (%)” value [6] was 51% and the “Population Fragmented Nuclei (%)” value [6] was 7%. The “Population Healthy Nuclei (%)” value [6] was 43%, the “Population Hoechst High Intensity Objects (%)” value [6] was 6% and the “Population Membrane Permeable-Phenotype (%)” value [6] was 11%. The “Population Mitochondria Different-Phenotype (%)” value [6] was 64%, the “Population Mitotic Cells (%)” value [6] was 48% and the “Population Normal (%)” value [6] was 93%. For the same molecule, the “Population Pyknosed Nuclei (%)” value [6] was 48%, the “Population Tubulin-Different-Phenotype (%)” value [6] was 97% and the “Total Cell Count” value [6] was 172. For the same molecule, the “Population Apoptotic (%)” value [7] was 89%, the “Population Fragmented Nuclei (%)” value [7] was 16% and the “Population Healthy Nuclei (%)” value [7] was 10%. For the same molecule, the “Population Hoechst High Intensity Objects (%)” value [7] was 22%, the “Population Membrane Permeable-Phenotype (%)” value [7] was 0% and the “Population Mitochondria Different-Phenotype (%)” value [7] was 100%. For the same molecule, the “Population Mitotic Cells (%)” value [7] was 10%, the “Population Normal (%)” value [7] was 77% and the “Population Pyknosed Nuclei (%)” value [7] was 72%. The “Population Tubulin-Different-Phenotype (%)” value [7] was 100%, the “Total Cell Count” value [7] was 225 and the “Population Apoptotic (%)” value [8] was 85%. For the same molecule, the “Population Fragmented Nuclei (%)” value [8] was 5%, the “Population Healthy Nuclei (%)” value [8] was 24% and the “Population Hoechst High Intensity Objects (%)” value [8] was 4%. The “Population Membrane Permeable-Phenotype (%)” value [8] was 4%, the “Population Mitochondria Different-Phenotype (%)” value [8] was 95% and the “Population Mitotic Cells (%)” value [8] was 14%. The “Population Normal (%)” value [8] was 95%, the “Population Pyknosed Nuclei (%)” value [8] was 70% and the “Population Tubulin-Different-Phenotype (%)” value [8] was 95%. For the same molecule, the “Total Cell Count” value [8] was 205, the “Population Apoptotic (%)” value [9] was 52% and the “Population Fragmented Nuclei (%)” value [9] was 21%. The “Population Healthy Nuclei (%)” value [9] was 45%, the “Population Hoechst High Intensity Objects (%)” value [9] was 15% and the “Population Membrane Permeable-Phenotype (%)” value [9] was 4%. The “Population Mitochondria Different-Phenotype (%)” value [9] was 74%, the “Population Mitotic Cells (%)” value [9] was 47% and the “Population Normal (%)” value [9] was 84%. For the same molecule, the “Population Pyknosed Nuclei (%)” value [9] was 33%, the “Population Tubulin-Different-Phenotype (%)” value [9] was 88% and the “Total Cell Count” value [9] was 371. The “Population Apoptotic (%)” value [10] was 47%, the “Population Fragmented Nuclei (%)” value [10] was 6% and the “Population Healthy Nuclei (%)” value [10] was 63%. The “Population Hoechst High Intensity Objects (%)” value [10] was 9%, the “Population Membrane Permeable-Phenotype (%)” value [10] was 8% and the “Population Mitochondria Different-Phenotype (%)” value [10] was 43%. For the same molecule, the “Population Mitotic Cells (%)” value [10] was 52%, the “Population Normal (%)” value [10] was 90% and the “Population Pyknosed Nuclei (%)” value [10] was 30%. For the same molecule, the “Population Tubulin-Different-Phenotype (%)” value [10] was 96%, the “Total Cell Count” value [10] was 230 and the “Population Apoptotic (%)” value [11] was 86%. The “Population Fragmented Nuclei (%)” value [11] was 23%, the “Population Healthy Nuclei (%)” value [11] was 15% and the “Population Hoechst High Intensity Objects (%)” value [11] was 20%. For the same molecule, the “Population Membrane Permeable-Phenotype (%)” value [11] was 6%, the “Population Mitochondria Different-Phenotype (%)” value [11] was 100% and the “Population Mitotic Cells (%)” value [11] was 13%. The “Population Normal (%)” value [11] was 79%, the “Population Pyknosed Nuclei (%)” value [11] was 60% and the “Population Tubulin-Different-Phenotype (%)” value [11] was 96%. For the same molecule, the “Total Cell Count” value [11] was 258, the “Population Apoptotic (%)” value [12] was 89% and the “Population Fragmented Nuclei (%)” value [12] was 8%. For the same molecule, the “Population Healthy Nuclei (%)” value [12] was 29%, the “Population Hoechst High Intensity Objects (%)” value [12] was 7% and the “Population Membrane Permeable-Phenotype (%)” value [12] was 1%. The “Population Mitochondria Different-Phenotype (%)” value [12] was 93%, the “Population Mitotic Cells (%)” value [12] was 10% and the “Population Normal (%)” value [12] was 92%. For the same molecule, the “Population Pyknosed Nuclei (%)” value [12] was 61%, the “Population Tubulin-Different-Phenotype (%)” value [12] was 93% and the “Total Cell Count” value [12] was 209.
